# KCNQ1 inh = human KCNQ1 channel inhibition; CHO-K1 KCNQ1, FluxOR thallium flux fluorescence; hits give high values; B-score at 10 µM; 1.3% of 310,000 active; AID 2642;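 active = compounds whose thallium flux B-score, printed positive for inhibition, exceeds three library SD while starting fluorescence stays within three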;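 also: channel opened by potassium depolarization with thallium stimulus after 20 min compound exposure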
# KCNK3 block = human KCNK3 channel inhibition, primary screen. CHO-KCNK3 thallium flux, FluxOR fluorescence; hits give low values. AID 602410. 0.84% of 340,000 active. O14649. B-score at 10 µM;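 active = B-score under library mean minus 4 SD, starting fluorescence ratio at most library mean plus 5 SD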;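 also: more negative B-score means stronger inhibition of thallium flux through KCNK3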
# KCNQ1 pot = human KCNQ1 channel potentiation or activation; P51787; CHO-K1 KCNQ1, thallium flux FluxOR fluorescence; hits give high values; B-score at 10 µM; 0.35% of 310,000 active;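 active = fluorescence ratio B-score, a plate-corrected score, at least three library SD, with initial intensity B-score within 5 SD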
#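 Medium – assay buffer, equal DMSO in all wells · Material – CHO-K1 cell line with stable KCNQ1 potassium channel expression · Signal – kinetic FluxOR thallium fluorescence, 10-s 1-Hz baseline, 110-s post-stimulus read · Compound – single concentration per compound, DMSO matched to controls · Schedule – 37 °C overnight plating, 90-min dark dye load, 20-min compound pretreatment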
# Kir21 block = blocks the mouse Kir2.1 inward-rectifier potassium channel; HEK293-Kir2.1, FluxOR thallium flux fluorescence; hits give low values; B-score at 10 µM; 0.85% of 310,000 active;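 active = fluorescence ratio B-score at or below minus 3 SD of library scores, with starting-brightness B-score within 2 SD, cut at about -4.2 in these data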;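 also: channel flux triggered by added potassium and thallium sulfate stimulus; B-score of peak minus minimum fluorescence over baseline after thallium stimulus; more negative B-score means stronger Kir2.1 block with less thallium influx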
# hERG rescue = shields human hERG channel from block by proarrhythmic agents; Q12809; CHO-hERG, FluxOR thallium flux, dofetilide IC70 present; activation (rescue from dofetilide block), less the hit threshold, % at 10 µM; 0.51% of 310,000 active;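 active = activation above the mean of controls blocked by dofetilide plus 5 SD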;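 also: thallium influx through hERG after potassium depolarization seen as dye fluorescence rise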
# KCNK9 inh = blocks the human KCNK9 two-pore domain potassium channel; HEK293 KCNK9, FluxOR thallium flux fluorescence; hits give low values; B-score at 10 µM; 1.2% of 310,000 active; AID 488922;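 active = ratio B-score over 3 SD below the library mean, with starting fluorescence within 5 SD of its mean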;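 also: negative B-score means less thallium flux so channel inhibition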
# KCNK9 block conf = human KCNK9 inhibitor confirmation; 43% of 4,900 active; shares compounds with KCNK9 inh; inhibition, % at 10 µM; HEK293 KCNK9 cells, FluxOR thallium flux fluorescence; AID 492992;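 active = thallium signal inhibited by more than 5 SD of the compound-free buffer control wells, on both duplicate plates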;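 also: 0% = assay buffer control wells without compound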
# Kir21 sel = selectivity of KCNK9 modulators against mouse Kir2.1. shares compounds with KCNK9 inh. Kir2.1 cells, FluxOR thallium flux fluorescence. inhibition, % at 10 µM. 4% of 4,900 active;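 active = thallium signal drop more than 5 SD beyond the mean of the no-compound control wells, seen in both duplicate plates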;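 also: signal is fluorescence rise after thallium addition divided by baseline fluorescence; plate controls were assay buffer only for no effect and full block by chlorpromazine control for full effect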
# HEK293 Tl ctr = non-induced cell nonspecific activity of KCNK9 modulators; non-induced KCNK9-HEK293, FluxOR thallium flux; inhibition, % at 10 µM; AID 492997; shares compounds with KCNK9 inh; 40% of 4,900 active;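 active = thallium signal drop beyond 5 SD of the untreated control mean, on both duplicate plates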;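 also: plate controls were buffer only IC0 wells for no effect and SID17386958 at its maximal inhibitory level for full effect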
# Numbers without * were called inactive; i = inactive; x = no result shown. Rows were chosen to be rich in hits. Some 3.8% of all compounds tested hit in one or more screens of this group.
SMILES,KCNQ1 inh,KCNK3 block,KCNQ1 pot,Kir21 block,hERG rescue,KCNK9 inh,KCNK9 block conf,Kir21 sel,HEK293 Tl ctr
COc1ccc(CN(C)CC(=O)NC(=O)NCc2ccccc2)c(OC)c1,i,i,i,-1.8,-5,i,i,i,i
Cc1ccc(C)c(N2CCN(C(=O)c3ccc(Cn4c(=O)[nH]c5ccccc5c4=O)cc3)CC2)c1,i,i,i,-0.8,-12,i,x,x,x
C/C(=N\Nc1cc(C(F)(F)F)ccc1Cl)c1ccccc1O,i,i,i,0.49,-12,i,i,i,i
O=C(Nc1ccc(NC(=O)c2cccc([N+](=O)[O-])c2)cc1)c1cccc([N+](=O)[O-])c1,i,i,i,0,-5,i,x,x,x
CC1=C(C(=O)N2CCCC(CCC(=O)NCc3ccccc3F)C2)OCCO1 (stereo not drawn),i,i,i,-0.01,-7,i,x,x,x
Cc1ccccc1N=C(NOCc1ccc(Cl)cc1Cl)c1nonc1N,i,i,i,1.5,-11,-16*,82%*,i,46%*
O=C(OCC(=O)N1CCN(C(=O)c2ccco2)CC1)c1cc(-c2ccc(Cl)c(Cl)c2Cl)nc2ccccc12,i,i,i,1.6,-13,i,x,x,x
Cc1ccccc1NC(=O)c1cc2c(C)nc3ccccc3c2o1,i,i,i,0.14,-13,i,x,x,x
O=C(N/C(=C\c1ccccc1)C(=O)N1CCOCC1)c1ccccc1Cl,i,i,i,0,-12,i,x,x,x
Cc1ccn2c(/C=N/OCc3cccc(F)c3)c(-c3ccc(Cl)cc3)nc2c1,i,i,i,-0.67,-16,-8.4*,i,i,33%*
COc1ccc(CC(=O)NC(C)c2nnc(SCC(=O)c3ccc(OC)cc3)n2C)cc1 (stereo not drawn),i,i,i,0.43,-13,i,x,x,x
CCC(=O)N(CCc1ccccc1)Cc1cc2cc3c(cc2[nH]c1=O)OCO3,i,i,i,0.01,-11,i,x,x,x
CC(=O)Nc1cc2c3c(c1)CCC(=O)N3CCC2,i,i,i,0.57,-2,i,x,x,x
CCN(Cc1ccccc1)C(c1ccncc1)c1nnnn1C(C)(C)C (stereo not drawn),i,i,i,-0.25,0,i,x,x,x
Cc1c(N=NC2=C(O)CC(C)(C)CC2=O)cc2c(c1[N+](=O)[O-])C(C)(C)CC2(C)C,6*,i,i,0.67,-11,i,i,i,i
Cc1cc(NC(=O)Cc2ccccc2[N+](=O)[O-])no1,i,i,i,-0.48,-3,i,x,x,x
Cc1cc(C(=O)NNC(=O)c2ccccc2F)c2ccccc2n1,x,i,x,x,x,x,x,x,x
CCOC(=O)c1c(NC(=O)CSc2nnc(-c3ccccc3)n2CC)sc(C(C)=O)c1C,i,i,i,0.54,-4,i,x,x,x
CCn1c(SCCOc2ccc(Cl)cc2)nnc1-c1cccs1,i,i,i,-5.8*,-11,i,i,i,i
Cc1noc(C)c1CSc1nc2ccccc2c(=O)n1-c1ccc(Cl)cc1,i,i,i,0.07,-6,i,i,i,i
CN1C[C@@H]2[C@@H]3C(=O)N(Cc4ccccc4)C(=O)[C@@H]3[C@](Cc3ccccc3)(C1=O)N2C(=O)c1ccc(C(F)(F)F)cc1,x,i,x,x,x,x,x,x,x
COc1ccc(OCc2cccc(C(=O)Nc3ccc(CN4CCCCC4)cc3)c2)cc1,i,i,i,-3.1,-13,i,x,x,x
Cc1cc(NC(=O)CSc2nc3cc(Cl)ccc3c(=O)n2C(C)C)no1,x,i,x,x,x,x,x,x,x
CCOC(=O)c1ccc(S(=O)(=O)N2CCN(C(=O)c3ccccn3)CC2)cc1,x,i,x,x,x,x,x,x,x
Cc1ccc(C)n1-n1cnc2sc(-c3ccccc3)cc2c1=O,i,i,i,-2.4,-8,-14*,44%*,i,26%*
SMILES,KCNQ1 inh,KCNK3 block,KCNQ1 pot,Kir21 block,hERG rescue,KCNK9 inh,KCNK9 block conf,Kir21 sel,HEK293 Tl ctr
COc1ccc(N2N=NN(C(C)C)C2=C(Cl)c2nnnn2-c2ccc(OC)cc2)cc1,x,i,x,x,x,x,x,x,x
N#Cc1ccc(-c2ccccc2)nc1SCC(=O)c1cccc(Cl)c1,i,i,i,0,-7,-8.7*,34%*,i,46%*
N#CCCN(C(=S)NC(=O)C1CCCCC1)c1ccccc1F,x,i,x,x,x,x,x,x,x
Cc1[nH]c2ccccc2c1C(=O)CSc1nc2ccccc2c(=O)n1-c1ccccc1F,i,x,i,-0.64,-7,i,x,x,x
O=C(COc1ccc(Cl)cc1)NCCNc1ccc([N+](=O)[O-])cc1,i,i,i,1.2,-3,i,x,x,x
Cc1ccc(C(=O)N/N=C/c2ccoc2)cc1C,i,i,i,-0.35,-6,i,x,x,x
O=C(CSc1nc2ccccc2c(=O)n1CCCC(=O)N1CCCC1)NCc1ccco1,i,i,i,0.51,-11,i,x,x,x
O=C(COC(=O)C1CCCCC1)Nc1ccccc1OC(F)F,i,i,i,0.96,-10,i,x,x,x
O=C(COc1ccccc1)Nc1ccccc1N1CCN(c2ccc(F)cc2)CC1,i,i,i,-0.28,-3,-8.6*,i,i,28%*
COc1ccccc1N1CCN(C(=O)c2ccc(N3CCCCS3(=O)=O)cc2)CC1,i,i,i,0,-7,i,x,x,x
O=C(/C=C/c1ccc(OC2CSC2)cc1)c1ccccc1,i,i,i,-1.6,-10,-16*,42%*,i,28%*
CN(C)S(=O)(=O)Oc1ccsc1C(=O)Nc1ccccc1Cl,i,i,i,-1.3,-10,i,x,x,x
Cc1ccc2c(c1)N(C(=O)c1ccco1)C(C)(C)c1ssc(=S)c1-2,i,i,i,0.58,-1,-8.3*,38%*,i,30%*
OCCN1CCN(CC(O)COc2ccc(Cl)cc2)CC1 (stereo not drawn),i,i,i,0.18,-4,i,x,x,x
CC(C)OC(=O)c1c(N)n(CCCN2CCOCC2)c2nc3ccccc3nc12,i,i,i,-0.05,-3,i,x,x,x
COC(=O)C1=C(C)N=C2SCCC(=O)N2C1c1cc(Br)ccc1OC (stereo not drawn),i,i,i,-0.29,-10,i,x,x,x

# Screening data from PubChem BioAssay.
